GASC-1 inh = inhibitors of human GASC-1 (JMJD2C) demethylase | Q9H3R0 | GST-JMJD2C(1-420) H3K9me3 demethylation, DELFIA europium | inhibition, % at 2.35 µM | 0.069% of 330,000 active;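 active means more than half of a compound's replicate wells show inhibition beyond 50%, single wells judged on their own value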;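 further: signal counts dimethyl H3K9 product captured on neutravidin plate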
Target sequence (Q9H3R0 1-420 limits assumed): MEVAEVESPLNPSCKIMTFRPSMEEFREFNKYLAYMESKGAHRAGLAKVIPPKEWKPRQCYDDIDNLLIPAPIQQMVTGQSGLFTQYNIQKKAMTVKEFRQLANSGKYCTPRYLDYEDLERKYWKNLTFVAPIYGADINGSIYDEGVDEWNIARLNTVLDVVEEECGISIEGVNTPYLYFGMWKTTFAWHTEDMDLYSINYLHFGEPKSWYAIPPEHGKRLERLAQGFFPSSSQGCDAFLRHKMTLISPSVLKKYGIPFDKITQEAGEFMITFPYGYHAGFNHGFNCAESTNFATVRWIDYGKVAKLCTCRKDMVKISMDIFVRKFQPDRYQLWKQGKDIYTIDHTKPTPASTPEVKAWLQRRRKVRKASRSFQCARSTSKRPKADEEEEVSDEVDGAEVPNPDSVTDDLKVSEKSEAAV
UCH37 DUB inh = inhibitors of human deubiquitinating enzyme UCH37; Q9Y5K5; purified proteasome/UCH37, Ub-AMC cleavage fluorescence; inhibition, % (no concentration beside the values); 0.33% of 330,000 active;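 active means mean inhibition over replicate wells above about 20%, limit read from the data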
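assay system = human UCH37 enzyme supplied as purified proteasome complex | amount = proteasome at 0.15 nM in the dispensed enzyme solution | schedule = 30 min compound-proteasome preincubation then 25 min substrate reaction, room temperature | measured by = fluorescence, ex 355 nm, em 460 nm | benchmarks = no-proteasome wells (full inhibition) and compound-free wells (no inhibition)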
A3G deaminase = inhibitors of human APOBEC3G DNA deaminase; Q9HC16; recombinant A3G, ssDNA deamination FAM/TAMRA fluorescence; inhibition, % at 20 µM; 0.28% of 330,000 active; AID 493012;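 active means inhibition of at least 40% at 20 µM, with no more than 30% in the related APOBEC3A deaminase screen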
A3A deaminase = inhibitors of human APOBEC3A DNA deaminase | recombinant A3A, FAM/TAMRA ssDNA deamination fluorescence | 0.41% of 330,000 active | AID 493011 | P31941 | inhibition, % at 20 µM;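 active means at least 40% inhibition at 20 µM here, with at most 30% in a related deaminase screen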
Target sequence (P31941 whole entry, looked up): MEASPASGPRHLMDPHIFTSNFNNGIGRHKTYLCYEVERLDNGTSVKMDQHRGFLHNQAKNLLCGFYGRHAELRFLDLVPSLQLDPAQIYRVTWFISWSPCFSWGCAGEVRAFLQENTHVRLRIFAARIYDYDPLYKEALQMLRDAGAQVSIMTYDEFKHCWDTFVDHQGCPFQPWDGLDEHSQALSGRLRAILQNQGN
A3A conf = confirmation of human APOBEC3A DNA deaminase inhibitors; recombinant A3A, ssDNA deaminase UDG fluorescence assay; shares compounds with A3A deaminase; 63% of 1,400 active; inhibition, % at 20 µM;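 active means inhibition reaching a set limit, 80% of the first screen's cutoff, at 20 µM in any replicate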
UDG ctr A3A = counter-screen for APOBEC3A inhibitors: UDG; inhibition, % at 20 µM; UDG counterscreen, FAM/TAMRA uracil oligo fluorescence; shares compounds with A3A deaminase; 1,000 tested, under 10 active; AID 504714; call rule not given here
A number is an active result; – = inactive; · = no result shown. Compounds with a hit are over-represented: about 0.97% of the library has one in this group of screens.

SMILES	GASC-1 inh	UCH37 DUB inh	A3G deaminase	A3A deaminase	A3A conf	UDG ctr A3A
CC(C)n1cc(C=NNC(=O)COc2cccc3cccnc23)c2ccccc21	·	–	·	·	·	·
COc1ccc(S(=O)(=O)/N=C2/NC(=O)/C(=C/c3ccco3)S2)cc1	–	–	–	46	24	–
CCCCn1c(N)c(N(CCC(C)C)C(=O)C2CC(=O)N(c3cccc(SC)c3)C2)c(=O)[nH]c1=O (stereo not given)	–	–	–	45	–	·
O=C(ON=C1CCSc2ccccc21)c1ccccc1	·	–	·	·	·	·
Cc1cccc(CC(=O)N2CCC(N3CCC(C(=O)N4CCOCC4)CC3)CC2)c1	–	–	–	97.7	–	–
O=C1C=C(O)c2c(O)cc(O)c(O)c2C1=O	–	–	–	83.4	76.0	·
CCCn1nc(NC(=O)COC)c2cc3cc(C)ccc3nc21	–	–	–	52.7	57.8	–
CC(OC(=O)CCCN=C1NS(=O)(=O)c2ccccc21)C(=O)NC1CCCCC1C (stereo not given)	–	–	–	51	–	·
O=C(CCc1n[nH]c(=O)[nH]c1=O)NN=Cc1ccc(Br)o1	·	–	·	·	·	·
Cc1cc(C(=O)NN=Cc2cccs2)n[nH]1	·	–	·	·	·	·
CCc1cc(C)cc(OCCOc2ccccc2C=NNC(C)=O)c1	·	–	·	·	·	·
Cc1ccc(C(c2c(O)nc3n(c2=O)CCS3)c2c(O)nc3n(c2=O)CCS3)cc1	–	–	–	52.6	–	–
O=C(NN1C(=O)/C(=C/C=C/c2ccco2)SC1=S)c1ccccc1O	–	–	–	–	·	·
COc1ccc2c(c1)-c1nc(N=Cc3ccccc3O)sc1CC2	·	–	·	·	·	·
NC(=NN=Cc1cccc(O)c1)c1nonc1N	·	–	·	·	·	·
COc1cc2ccc3c(CCN(C)C)cc(OC)c(OC)c3c2cc1OC	–	–	–	55	–	·
COc1cccc(N2[C@@H](CC(=O)O)c3ccc(/C=C/C(=O)O)cc3S2(=O)=O)c1	–	–	–	94.0	78.9	–
COc1ccc(CC(=O)Nc2cccc(/C(C)=N/NC(=O)c3cccc([N+](=O)[O-])c3)c2)cc1	–	·	–	71.5	–	·
CC[n+]1ccccc1/C=C1\Sc2ccc(C)cc2N1C	–	–	–	54	84	–
ON=Cc1ccc(OCC(O)COc2ccc(C=NO)cc2)cc1 (stereo not given)	·	–	·	·	·	·
S=c1[nH]c2cnccc2n1Cc1ccccc1	–	–	–	–	·	·
CC(C(=O)Nc1ccccc1Oc1ccccc1)c1ccccc1 (stereo not given)	–	–	–	–	·	·
COc1ccc2c(c1)sc(=N)n2C	–	–	–	43.8	–	·
COc1ccc(S(=O)(=O)/N=C2/NC(=O)/C(=C\c3ccco3)S2)cc1	–	–	–	–	·	·
O=C(CSc1ccccn1)Nc1cccc2ccccc12	–	–	–	59.8	43.8	–
SMILES	GASC-1 inh	UCH37 DUB inh	A3G deaminase	A3A deaminase	A3A conf	UDG ctr A3A
C[N+](C)(C)CCCNC(=O)c1ccc(C=NO)nc1	·	–	·	·	·	·
CCOC(=O)C1=C(c2ccccc2)N=c2sc(=Cc3cccc(O)c3)c(=O)n2C1c1cccs1 (stereo not given)	·	–	·	·	·	·
COc1cc(C=NNC(=O)c2ccc(-c3ccccc3)cc2)cc(OC)c1O	·	–	·	·	·	·
C[N+]1(C2CCC3CCC2C3O)CCCC1 (stereo not given)	–	–	–	40.7	67.1	–
COc1ccc(C(=O)OCC[N+]2(C)CCOCC2)cc1	–	–	–	61	73	–
CC(=O)Nc1ccc(C(=O)NC2CCSc3ccccc32)cc1 (stereo not given)	–	–	–	44.5	–	·
COc1ccc(Cl)cc1N(CC(=O)Nc1ccc2c(c1)OCO2)S(C)(=O)=O	–	–	–	42	–	·
COC/C=C/C1=CC2=CC(=O)C(C)(OC(=O)c3cnc4ccccc4n3)C(=O)C2=CO1 (stereo not given)	–	·	–	44	39	·
Cc1c(NC(=O)C(=O)NN=Cc2cccs2)c(=O)n(-c2ccccc2)n1C	·	–	·	·	·	·
CCN(CC)S(=O)(=O)c1ccc(OC)c(NC(=O)Cc2cccs2)c1	–	–	–	43	–	·
Cc1cc(C)cc(C(=O)N2CC(=O)Nc3ccccc32)c1	–	–	–	–	·	·
COC(=O)C1=C(C)N(Cc2ccccc2)C(=NCCCCO)N[C@H]1CCc1ccccc1	–	–	–	44	67	–
CCOC(=O)C=c1sc(=Cc2ccccc2OC)c(=O)n1CC(=O)N1CCOCC1	·	–	·	·	·	·
COc1ccc(C2=NOC(C(=O)NCc3ccco3)C2)cc1 (stereo not given)	–	–	–	–	·	·
C[C@H]1CN(Cc2ccccc2)C(=O)[C@@H]1CC(=O)NCc1ccccc1	–	–	–	–	·	·
CC1=C(c2ccccc2)[N+](=O)C2(CCCC2)N1[O-]	–	–	–	–	·	·
NC(=O)C[N+]1(CC#CC(O)(c2ccccc2)c2ccccc2)CCCC1	–	–	–	51.0	70.5	–
COc1ccc(/C=C/c2ccc3ccccc3[n+]2C)cc1OC	–	–	–	65.6	80.9	–
CC(=NNC(=O)c1ccc(NS(=O)(=O)c2cccs2)cc1)c1ccncc1	·	–	·	·	·	·
COc1ccc(CSCC(=O)N/N=C/c2ccc(OCC(=O)N3CCCCC3)cc2)cc1	–	·	–	52.5	52.5	–
CCOC(=O)COc1ccc(Br)cc1/C=C1\SC(N)=NC1=O	–	–	–	53	50	–
N#C/C(=C\c1ccc(-c2ccc([N+](=O)[O-])cc2Br)o1)C(=O)N1CCN(c2ccccc2)CC1	–	–	–	48	–	·
Nc1cccc2c1C(=O)N(CC(=O)NC13CC4CC(CC(C4)C1)C3)C2=O	–	–	–	–	·	·
O=C(Cn1c(=O)n(Cc2ccco2)c(=O)c2c3c(sc21)CCCCC3)c1ccccc1	–	–	–	–	·	·
CCOC(=O)N1CCN(c2ccc(C(=O)c3cccc(F)c3)cc2)CC1	–	–	–	44.9	–	–
SMILES	GASC-1 inh	UCH37 DUB inh	A3G deaminase	A3A deaminase	A3A conf	UDG ctr A3A
CC(Cn1cnc([N+](=O)[O-])n1)=NNC(=O)c1ccccc1O	·	–	·	·	·	·
Cc1cc(=O)[nH]c(SCC(=O)NCc2ccco2)n1	–	–	–	65.2	55.0	–
Cc1ccc(N2CC(C(=O)NCc3nnnn3-c3ccc(C)c(C)c3)CC2=O)cc1 (stereo not given)	–	·	–	51.7	–	–
CCN(CC(=O)Nc1ccc(OC)cc1)C(=O)c1cc(-c2cccs2)nn1-c1ccccc1	–	–	–	78.4	–	–
C=CCn1c(N=Cc2ccc(N(C)C)cc2)nc2ccccc21	·	–	·	·	·	·
COc1ccc(CCNC(=O)CN(C2CCCCC2)S(C)(=O)=O)cc1OC	–	–	–	44.3	57.6	–
Cc1cc(C)c(C=NNC(N)=O)c(C)c1C=NNC(N)=O	·	–	·	·	·	·
COc1cccc(C=NNC(=O)CON=C(C)c2cccs2)c1OC	·	–	·	·	·	·
Clc1ccc(-c2nc(C=NN3CCOCC3)c3ccccn23)cc1	·	–	·	·	·	·
Cc1cc(=O)[nH]c(SCC(=O)Nc2ccc(C(=O)O)cc2)n1	–	–	–	–	·	·
OCC(O)C=NNc1nc(Nc2ccccc2)nc(Nc2ccccc2)n1 (stereo not given)	·	–	·	·	·	·
